Results: ChEMBL document CHEMBL4842354, “Synthesis, structure-activity relationships, cocrystallization and cellular characterization of novel smHDAC8 inhibitors for the treatment of schistosomiasis” (Eur J Med Chem, 2021)

Columns and labels:
[1] = system: Schistosoma mansoni; experiment: Antischistosomal activity against Schistosoma mansoni schistosomula at 10 uM incubated for 48 hrs by Alamar Blue assay; type: functional
Method in brief: (§1)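 S. mansoni newly transformed schistosomula from mechanically transformed cercariae, 100 NTS/well in Medium 199 with 10% FCS, penicillin, streptomycin and rifampicin. Pre-cultured 3 h at 37°C, 5% CO2. Compounds from 20 mM DMSO stocks, final 10 or 20 μM. Alamar Blue added after 48 h exposure, then 24 h more. Resorufin read at Ex 530/Em 590 nm. Live and ethanol-killed larvae as controls; triplicate wells, two biological replicates.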

[2] = system: HEK293; experiment: Cytotoxicity against human HEK293 assessed as reduction in cell viability at 50 uM measured for 24 hrs by Alamar Blue assay; type: cell-based; conditions: hek293, 24 h
Method in brief: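 HEK293 cells in DMEM with 10% FCS and 5 mM glutamine at 37°C, 5% CO2, seeded at 1.5×10^3 cells/well. Compounds added at 50 μM. AlamarBlue added after 24 h and incubated a further 21 h. Resorufin fluorescence read at Ex 530/Em 590 nm. Triplicates; daunorubicin positive control.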

[3] = system: Schistosoma mansoni; experiment: Antischistosomal activity against Schistosoma mansoni schistosomula at 20 uM incubated for 48 hrs by Alamar Blue assay; type: functional; method in brief: as §1
[4] = target: T1, HDAC6 (protein deacetylase HDAC6) (Homo sapiens, UniProt Q9UBN7); experiment: Inhibition of recombinant human HDAC6 at 100 uM using ZMAL as substrate incubated for 90 mins by fluorescence based micro plate assay relative to control; conditions: recombinant human HDAC6, probe ZMAL
T1 sequence (Q9UBN7 whole entry): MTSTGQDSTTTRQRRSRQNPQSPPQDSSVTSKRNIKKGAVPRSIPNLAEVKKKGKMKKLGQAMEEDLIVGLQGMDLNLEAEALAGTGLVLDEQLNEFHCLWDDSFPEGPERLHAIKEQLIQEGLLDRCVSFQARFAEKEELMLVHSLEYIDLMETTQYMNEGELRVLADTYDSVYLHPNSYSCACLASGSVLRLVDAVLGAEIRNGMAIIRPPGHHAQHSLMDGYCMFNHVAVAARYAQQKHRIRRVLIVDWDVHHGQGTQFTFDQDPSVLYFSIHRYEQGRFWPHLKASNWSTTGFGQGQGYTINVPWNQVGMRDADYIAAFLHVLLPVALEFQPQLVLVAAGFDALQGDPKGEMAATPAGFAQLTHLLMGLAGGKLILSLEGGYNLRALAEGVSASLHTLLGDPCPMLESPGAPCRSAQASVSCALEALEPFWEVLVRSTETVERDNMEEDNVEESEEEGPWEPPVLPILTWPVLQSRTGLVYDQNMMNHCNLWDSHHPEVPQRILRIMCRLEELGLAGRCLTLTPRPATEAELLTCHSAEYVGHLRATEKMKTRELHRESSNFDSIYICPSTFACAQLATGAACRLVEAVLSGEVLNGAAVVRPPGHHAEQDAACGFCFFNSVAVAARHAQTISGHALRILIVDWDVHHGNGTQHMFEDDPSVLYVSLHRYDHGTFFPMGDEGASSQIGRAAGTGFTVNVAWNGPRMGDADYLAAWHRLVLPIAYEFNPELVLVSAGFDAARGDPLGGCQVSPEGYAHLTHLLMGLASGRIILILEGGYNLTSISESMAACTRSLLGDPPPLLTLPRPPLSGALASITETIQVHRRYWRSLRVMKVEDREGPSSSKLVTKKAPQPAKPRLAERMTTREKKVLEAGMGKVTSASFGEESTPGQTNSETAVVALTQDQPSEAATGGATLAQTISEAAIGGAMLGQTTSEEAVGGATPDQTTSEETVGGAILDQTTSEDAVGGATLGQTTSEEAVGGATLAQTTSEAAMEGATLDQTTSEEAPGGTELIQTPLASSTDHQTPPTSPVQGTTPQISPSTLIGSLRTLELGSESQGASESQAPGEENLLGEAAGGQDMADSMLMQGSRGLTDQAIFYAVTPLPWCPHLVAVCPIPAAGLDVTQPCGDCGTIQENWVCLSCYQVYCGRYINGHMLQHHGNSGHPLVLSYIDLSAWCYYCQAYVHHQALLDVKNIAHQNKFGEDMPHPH
Method in brief: (§2)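 Recombinant human HDAC1 or HDAC6 incubated 90 min at 37°C with ZMAL (Z-(Ac)Lys-AMC, 10.5 μM) and inhibitor. Developed with buffer containing trypsin (1 mg/mL) and TSA (2.75 μM), 20 min at 37°C. Fluorescence read at Ex 390/Em 460 nm.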

[5] = target: T2, Histone deacetylase 8 (Schistosoma mansoni) (UniProt A5H660); experiment: Inhibition of Schistosoma mansoni HDAC8 at 0.5 uM using Fluor de Lys as substrate incubated for 90 mins by fluorescence method relative to control
T2 sequence (whole entry): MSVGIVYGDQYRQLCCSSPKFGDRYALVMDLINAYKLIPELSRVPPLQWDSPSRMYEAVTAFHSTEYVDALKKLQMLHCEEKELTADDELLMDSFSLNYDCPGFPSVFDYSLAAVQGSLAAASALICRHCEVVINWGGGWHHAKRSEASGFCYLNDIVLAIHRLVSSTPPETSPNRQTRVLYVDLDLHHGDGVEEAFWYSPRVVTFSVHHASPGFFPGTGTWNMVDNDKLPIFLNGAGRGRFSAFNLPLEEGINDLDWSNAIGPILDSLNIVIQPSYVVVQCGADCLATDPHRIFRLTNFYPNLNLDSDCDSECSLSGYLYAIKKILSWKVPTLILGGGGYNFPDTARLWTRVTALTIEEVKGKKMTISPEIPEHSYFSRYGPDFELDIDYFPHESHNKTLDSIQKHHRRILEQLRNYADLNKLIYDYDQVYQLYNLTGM
Method in brief: (§3)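 Recombinant smHDAC8 or hHDAC8 (Romier lab) run to Fluor de Lys HDAC8 kit protocol. Substrate H2N-Arg-His-Lys(Ac)-Lys(Ac)-AMC at 50 μM with increasing inhibitor concentrations, 90 min at 37°C. Stop solution holding inhibitor plus trypsin, then 20 min at 37°C to release AMC. Fluorescence read at Ex 355/Em 460 nm.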

[6] = target: T1, HDAC6 (protein deacetylase HDAC6); experiment: Inhibition of recombinant human HDAC6 at 1 uM using ZMAL as substrate incubated for 90 mins by fluorescence based micro plate assay relative to control; conditions: recombinant human HDAC6, probe ZMAL; method in brief: as §2
[7] = target: T3, Histone deacetylase 8 (Schistosoma mansoni, UniProt A5H660); experiment: Inhibition of Schistosoma mansoni HDAC8 using Fluor de Lys as substrate incubated for 90 mins by fluorescence method; method in brief: as §3
T3 sequence (A5H660 whole entry): T2 sequence (whole entry)

[8] = target: T4, Histone deacetylase 8 (Homo sapiens, UniProt Q9BY41); experiment: Inhibition of human recombinant HDAC8 using H2N-Arg-His-Lys(Ac)-Lys(Ac)-AMC as substrate after 90 mins by fluorescence based micro plate assay
T4 sequence (Q9BY41 whole entry): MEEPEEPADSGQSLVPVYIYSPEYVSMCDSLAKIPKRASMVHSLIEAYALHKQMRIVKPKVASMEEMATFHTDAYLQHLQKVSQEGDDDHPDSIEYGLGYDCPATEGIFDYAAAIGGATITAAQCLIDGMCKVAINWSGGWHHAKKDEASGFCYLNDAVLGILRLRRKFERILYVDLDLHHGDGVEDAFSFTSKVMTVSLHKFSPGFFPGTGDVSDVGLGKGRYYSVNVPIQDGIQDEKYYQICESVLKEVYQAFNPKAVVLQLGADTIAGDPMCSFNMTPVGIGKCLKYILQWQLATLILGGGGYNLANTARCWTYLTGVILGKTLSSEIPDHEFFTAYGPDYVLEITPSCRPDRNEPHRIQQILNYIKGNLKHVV

[9] = target: T5, HDAC1 (histone deacetylase 1) (Homo sapiens, UniProt Q13547); experiment: (§4) Inhibition of recombinant human HDAC1 at 1 uM using ZMAL as substrate incubated for 90 mins by fluorescence based micro plate assay relative to control; conditions: recombinant human HDAC1, probe ZMAL; method in brief: as §2
T5 sequence (Q13547 whole entry): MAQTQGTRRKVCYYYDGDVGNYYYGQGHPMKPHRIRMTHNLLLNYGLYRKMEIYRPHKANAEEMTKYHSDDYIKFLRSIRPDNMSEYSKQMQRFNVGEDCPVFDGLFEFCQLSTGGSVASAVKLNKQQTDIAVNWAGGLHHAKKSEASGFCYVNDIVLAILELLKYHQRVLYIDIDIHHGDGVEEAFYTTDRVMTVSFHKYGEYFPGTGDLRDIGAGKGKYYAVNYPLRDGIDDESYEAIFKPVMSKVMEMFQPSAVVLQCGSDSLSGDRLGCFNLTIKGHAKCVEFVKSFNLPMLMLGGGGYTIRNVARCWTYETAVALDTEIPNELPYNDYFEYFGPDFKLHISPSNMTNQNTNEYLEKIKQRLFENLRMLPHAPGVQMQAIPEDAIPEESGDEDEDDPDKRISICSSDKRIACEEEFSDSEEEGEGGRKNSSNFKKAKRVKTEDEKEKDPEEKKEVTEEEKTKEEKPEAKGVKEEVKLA

[10] = target: T5, HDAC1 (histone deacetylase 1); experiment: Inhibition of recombinant human HDAC1 at 10 uM using ZMAL as substrate incubated for 90 mins by fluorescence based micro plate assay relative to control; conditions: recombinant human HDAC1, probe ZMAL; method in brief: as §2
[11] = target: T6, Protein deacetylase HDAC6 (Homo sapiens, UniProt Q9UBN7); experiment: Inhibition of recombinant human HDAC6 using ZMAL as substrate incubated for 90 mins by fluorescence based micro plate assay
T6 sequence (Q9UBN7 whole entry): T1 sequence (Q9UBN7 whole entry)

[12] = target: T7, Histone deacetylase 8 (Homo sapiens) (UniProt Q9BY41); experiment: Inhibition of human recombinant HDAC8 at 1 uM using H2N-Arg-His-Lys(Ac)-Lys(Ac)-AMC as substrate after 90 mins by fluorescence based micro plate assay; method in brief: as §3
T7 sequence (whole entry): T4 sequence (Q9BY41 whole entry)

[13] = target: T8, Histone deacetylase 1 (Homo sapiens, UniProt Q13547); experiment: Inhibition of recombinant human HDAC1 using ZMAL as substrate incubated for 90 mins by fluorescence based micro plate assay
T8 sequence (Q13547 whole entry): as above

[14] = Solubility of the compound; type: physicochemical
[15] = system: Schistosoma mansoni; experiment: Antischistosomal activity against Schistosoma mansoni schistosomula incubated for 72 hrs by Alamar Blue assay; type: functional, organism-based
Method in brief: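 Same schistosomula Alamar Blue assay (100 NTS/well, supplemented Medium 199, 37°C, 5% CO2) run over a range of concentrations. Alamar Blue added after 48 h drug exposure, fluorescence (Ex 530/Em 590 nm) read 24 h later, 72 h in culture in total. EC50 taken from the concentration-response.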

[16] = target: T1, HDAC6 (protein deacetylase HDAC6); experiment: Inhibition of recombinant human HDAC6 at 10 uM using ZMAL as substrate incubated for 90 mins by fluorescence based micro plate assay relative to control; conditions: recombinant human HDAC6, probe ZMAL; method in brief: as §2
[17] = target: T8, Histone deacetylase 1; experiment: as §4; conditions: 1.5 h, 1 µM; method in brief: as §2

Structure (SMILES)	inhibition at 1.5 h, 100 µM [4] [%]	inhibition [5] [%]	inhibition at 1.5 h, 1 µM [6] [%]	IC50 [7] [µM]	IC50 [8] [µM]	inhibition at 1.5 h, 1 µM [9] [%]	inhibition at 1.5 h, 10 µM [10] [%]	IC50 [11] [µM]	inhibition [12] [%]	IC50 [13] [µM]	solubility [14]	EC50 [15] [µM]	inhibition at 1.5 h, 10 µM [16] [%]	inhibition (INH) [17]	Activity [1] [%]	Activity [2] [%]	Activity [3] [%]
COc1ccc(NC(=O)c2cc(C(=O)NO)ccc2OC)cc1			18	0.43	0.27	2									91	94.5	83.3
COc1ccc(C(=O)NO)cc1C(=O)Nc1cccc(Cl)c1			25	0.17	0.28	0									85.6	88.2	82.8
COc1ccc(C(C)=O)cc1NC(=O)c1cc(C(=O)NO)ccc1OC				0.15				0.02	71	0.36					78.2	66.2	66.2
CCOc1ccc(C(C)=O)cc1NC(=O)c1cc(C(=O)NO)ccc1Cl				0.14	0.22			0.11		18.1					57	60.6	33.1
CCOc1ccc(C(=O)NO)cc1NC(=O)c1ccc(Cl)cc1Cl				0.1	0.23			7.74		21.1					56.2	86.8	56.4

Second part, led by results:

inhibition at 1.5 h, 100 µM [4] [%]	inhibition [5] [%]	inhibition at 1.5 h, 1 µM [6] [%]	IC50 [7] [µM]	IC50 [8] [µM]	inhibition at 1.5 h, 1 µM [9] [%]	inhibition at 1.5 h, 10 µM [10] [%]	IC50 [11] [µM]	inhibition [12] [%]	IC50 [13] [µM]	solubility [14]	EC50 [15] [µM]	inhibition at 1.5 h, 10 µM [16] [%]	inhibition (INH) [17]	Structure (SMILES)	Activity [1] [%]	Activity [2] [%]	Activity [3] [%]
41														COc1ccc(Cn2ccc3ccc(C(=O)NO)cc32)cc1	71	96.8	62.3
	51													CCOc1ccc(C(=O)NO)cc1NC(=O)c1ccc(OC)cc1	64.4	88.7	59.4
			0.11	0.78	7	18	2.4							O=C(NO)c1ccc(Cl)c(NC(=O)c2ccc(-c3ccccc3)cc2Cl)c1	60.6	77	43.5
		94			20									O=C(NO)c1ccc(Cl)c(C(=O)Nc2ccc(Cl)cc2)c1	77.6	69.5	62.3
			0.27	0.32			0.29		18.5	Insoluble	3.5			COc1ccc(C(=O)NO)cc1NC(=O)c1cccc2c1oc1ccccc12	2.2	73	
		15	0.1	1.1		16						46	Not Active	COc1ccc(C(=O)NO)cc1NC(=O)c1ccc(-c2ccccc2)cc1Cl	64	94.6	65.6
